Measurements as given in ChEMBL document CHEMBL1123757, “Selective thromboxane synthetase inhibitors and antihypertensive agents. New derivatives of 4-hydrazino-5H-pyridazino[4,5-b]indole, 4-hydrazinopyridazino[4,5-a]indole, and related compounds” (J Med Chem, 1987).

Assays:
[1] = test system: Rattus norvegicus; experiment: Antihypertensive activity in spontaneously hypertensive rats (SHR) measured by percentage fall in arterial pressure (AP) at 25 mg/kg administered intraperitoneally at 24 h;No significance; type: functional, organism-based; set-up: dose 25 mg/kg; conditions: Artery
How it was run: (§1)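 Unanesthetized Okamoto-strain SHR, male and female, 8 weeks old, 300–350 g, systolic pressure ≥190 mmHg, heart rate 400–650 beats/min; five animals per dose. Given ip at 2.5 mL/kg, dissolved or suspended in normal saline or saline with 0.2% (carboxymethyl)cellulose and 1.0% Tween 80. Tail AP and CR recorded by mechanical transduction at set times; reported as percentage fall from control.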

[2] = organism: Homo sapiens; experiment: In vitro inhibition of platelet aggregation induced by AA (PRP incubated for 60 minutes at 37 degree C) at 5e-6 M;No significance; type: functional
How it was run: (§2)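 Human venous blood anticoagulated with 3.8% sodium citrate (1:9). PRP from centrifugation at 800 rpm for 10 min at room temperature. Count adjusted with PPP to […]. Compound in saline with 10% ethylene glycol is added to PRP and incubated at 37 °C before the agonist. Agonists: ADP 2×10^-5 M, AA 0.6 mM, PGH2 2.8 μM, adrenaline 0.6 μM. Born absorbance aggregometry; n = 5.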

[3] = organism: Homo sapiens; experiment: In vitro inhibition of platelet aggregation induced by DD (PRP incubated for 5 minutes at 37 degree C) at 10e-5 M;No significance; type: functional; how it was run: as §2
[4] = organism: Homo sapiens; experiment: In vitro inhibition of platelet aggregation induced by ADP-II (PRP incubated for 5 minutes at 37 degree C) at 10e-5 M; type: functional; how it was run: as §2
[5] = organism: Homo sapiens; experiment: In vitro inhibition of platelet aggregation induced by […] (PRP incubated for 5 minutes at 37 degree C) at 5 e-6 M;No significance; type: functional
[6] = test system: Rattus norvegicus; experiment: Antihypertensive activity in spontaneously hypertensive rats (SHR) measured by percentage fall in cardiac rhythm (CR) at 25 mg/kg administered intraperitoneally at 24 h; type: functional, Heart; conditions: route intraperitoneal; how it was run: as §1
[7] = organism: Homo sapiens; experiment: In vitro inhibition of platelet aggregation induced by AA (PRP incubated for 60 minutes at 37 degree C) at 10e-5 M;No significance; type: functional; how it was run: as §2
[8] = test system: Rattus norvegicus; experiment: Antihypertensive activity in spontaneously hypertensive rats (SHR) measured by percentage fall in arterial pressure (AP) at 25 mg/kg administered intraperitoneally at 5 h;No significance; type: functional, organism-based; set-up: dose 25 mg/kg; conditions: Artery; how it was run: as §1
[9] = test system: Rattus norvegicus; experiment: Antihypertensive activity in spontaneously hypertensive rats (SHR) measured by percentage fall in cardiac rhythm (CR) at 25 mg/kg administered intraperitoneally at 3 h; type: functional, Heart; conditions: route intraperitoneal; how it was run: as §1
[10] = test system: Rattus norvegicus; experiment: Antihypertensive activity in spontaneously hypertensive rats (SHR) measured by percentage fall in arterial pressure (AP) at 25 mg/kg administered intraperitoneally at 3 h;No significance; type: functional, organism-based; set-up: dose 25 mg/kg; conditions: Artery; how it was run: as §1
[11] = test system: Rattus norvegicus; experiment: Antihypertensive activity in spontaneously hypertensive rats (SHR) measured by percentage fall in cardiac rhythm (CR) at 25 mg/kg administered intraperitoneally at 5 h; type: functional, Heart; conditions: route intraperitoneal
How it was run: (§3)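 Conscious SHR (Okamoto strain), 8 weeks old, male and female, 300–350 g, systolic BP ≥190 mmHg, CR 400–650 beats/min. Given ip or po at 2.5 mL/kg in normal saline or saline with 0.2% (carboxymethyl)cellulose and 1.0% Tween 80. Tail AP and CR recorded by mechanical transduction at 1, 3, 5 and 24 h, five animals per dose. Effect expressed as % fall versus control.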

[12] = organism: Homo sapiens; experiment: In vitro inhibition of platelet aggregation induced by ADP-II (PRP incubated for 60 minutes at 37 degree C) at 10e-5 M; type: functional; conditions: 1 h; how it was run: as §2
[13] = test system: Rattus norvegicus; experiment: Antihypertensive activity in spontaneously hypertensive rats (SHR) measured by percentage fall in arterial pressure (AP) at 25 mg/kg administered intraperitoneally at 3 h; type: functional, Artery; conditions: route intraperitoneal; how it was run: as §1
[14] = test system: Rattus norvegicus; experiment: Antihypertensive activity in spontaneously hypertensive rats (SHR) measured by percentage fall in arterial pressure (AP) at 25 mg/kg administered intraperitoneally at 5 h; type: functional, Artery; conditions: route intraperitoneal; how it was run: as §1
[15] = test system: Rattus norvegicus; experiment: Antihypertensive activity in spontaneously hypertensive rats (SHR) measured by percentage fall in arterial pressure (AP) at 25 mg/kg administered intraperitoneally at 1 h; type: functional, Artery; conditions: route intraperitoneal; how it was run: as §1
[16] = test system: Rattus norvegicus; experiment: Antihypertensive activity in spontaneously hypertensive rats (SHR) measured by percentage fall in cardiac rhythm (CR) at 25 mg/kg administered intraperitoneally at 5 h; No significance; type: functional, organism-based; set-up: dose 25 mg/kg; conditions: Heart; how it was run: as §3
[17] = test system: Rattus norvegicus; experiment: Antihypertensive activity in spontaneously hypertensive rats (SHR) measured by percentage fall in cardiac rhythm (CR) at 25 mg/kg administered intraperitoneally at 1 h; type: functional, Heart; conditions: route intraperitoneal; how it was run: as §1
[18] = organism: Homo sapiens; experiment: In vitro inhibition of platelet aggregation induced by ADP-II (PRP incubated for 5 minutes at 37 degree C) at 10e-5 M; No significance; type: functional; how it was run: as §2
[19] = organism: Homo sapiens; experiment: In vitro inhibition of platelet aggregation induced by AA (PRP incubated for 60 minutes at 37 degree C) at 10e-5 M; No significance; type: functional; how it was run: as §2
[20] = organism: Homo sapiens; experiment: In vitro inhibition of platelet aggregation induced by […] (PRP incubated for 5 minutes at 37 degree C) at 10e-5 M; No significance; type: functional
[21] = test system: Rattus norvegicus; experiment: Antihypertensive activity in spontaneously hypertensive rats (SHR) measured by percentage fall in cardiac rhythm (CR) at 25 mg/kg administered perorally at 24 h;No significance; type: functional, organism-based; set-up: dose 25 mg/kg; conditions: Heart; how it was run: as §3
[22] = test system: Rattus norvegicus; experiment: Percent fall in systolic blood pressure, directly measured on carotid (iv on the jugular vein) of spontaneously hypertensive rats at 1 mg/kg after 240 minutes; No significance; type: functional, organism-based; set-up: dose 1 mg/kg; conditions: Artery
How it was run: (§4)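 Anesthetized (sodium pentobarbital, 70 mg/kg) male and female Okamoto SHR, 8 weeks old, 300–350 g. Given iv into the jugular vein in normal saline. Arterial pressure and cardiac rhythm are recorded directly from the carotid by polygraph at set times after dosing. Each is expressed as percent change from the pre-dose control value.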

[23] = test system: Rattus norvegicus; experiment: Antihypertensive activity in spontaneously hypertensive rats (SHR) measured by percentage fall in arterial pressure (AP) at 25 mg/kg administered perorally at 24 h;No significance; type: functional, organism-based; set-up: dose 25 mg/kg; conditions: Artery
How it was run: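 Oral dosing at 2.5 mL/kg to unanesthetized male and female Okamoto-strain SHR (8 weeks old, 300–350 g, systolic pressure ≥190 mmHg, heart rate 400–650 beats/min), five per dose. Vehicle was normal saline or saline with 0.2% (carboxymethyl)cellulose and 1.0% Tween 80. AP measured on the tail by mechanical transduction at set times; expressed as percentage fall from control.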

[24] = test system: Rattus norvegicus; experiment: Antihypertensive activity in spontaneously hypertensive rats (SHR) measured by percentage fall in arterial pressure (AP) at 1 mg/kg administered intraperitoneally at 5 h;No significance; type: functional, organism-based; set-up: dose 1 mg/kg; conditions: Artery; how it was run: as §1
[25] = test system: Rattus norvegicus; experiment: Antihypertensive activity in spontaneously hypertensive rats (SHR) measured by percentage fall in arterial pressure (AP) at 1 mg/kg administered intraperitoneally at 1 h;No significance; type: functional, organism-based; set-up: dose 1 mg/kg; conditions: Artery; how it was run: as §1
[26] = test system: Rattus norvegicus; experiment: Percent fall in systolic blood pressure, directly measured on carotid (iv on the jugular vein) of spontaneously after 180 minutes; No significance; type: functional, organism-based; conditions: Artery; how it was run: as §4

Oc1ccc2[nH]c3c(O)nncc3c2c1
Decrease in AP [1]: No significant values | inhibition [2]: No significant values | inhibition [3]: No significant values | inhibition at 10 µM [4]: 87% | inhibition [5]: No significant values | Decrease in CR [6]: -8% | inhibition [7]: No significant values | Decrease in AP [8]: No significant values | Decrease in CR [9]: -11% | Decrease in AP [10]: No significant values | Decrease in CR [11]: -7% | inhibition at 10 µM [12]: 100%

COc1ccc2[nH]c3c(O)nncc3c2c1
Decrease in AP [13]: 10% | Decrease in AP [14]: 5% | Decrease in AP [15]: 10% | Decrease in CR [9]: 5% | inhibition [16]: No significant values | Decrease in CR [17]: 7% | inhibition [18]: No significant values | inhibition [19]: No significant values | inhibition [20]: No significant values | inhibition at 10 µM [12]: 100%

NNc1[nH]ncc2c3cc(O)ccc3nc1-2
Decrease in CR [21]: No significant values | Decrease in blood pressure [22]: No significant values | Decrease in AP [23]: No significant values | Decrease in AP [24]: No significant values | Decrease in AP [25]: No significant values | Decrease in blood pressure [26]: No significant values
